Data published in ChEMBL document CHEMBL1833887, “Synthesis and evaluation of 7-substituted 4-aminoquinoline analogues for antimalarial activity” (J Med Chem, 2011).
Converted amounts (≈) assume the structure as drawn.

Legend:
[1] = Solubility of the compound at pH 7.4 after 18 hrs by UV spectroscopic analysis; format: physicochemical; details: buffer
Procedure, shortened: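 Kinetic solubility. A 10 mM stock is diluted 1:100 into PBS pH 7.4 and incubated 18 h at room temperature, then filtered; the filtrate is mixed 1:1 with 1-propanol. UV spectrum (250–500 nm) compared by AUC with a 1-propanol/PBS reference. Single experiment in triplicate.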

[2] = Permeability of the compound at pH 7.4 after 30 mins by PAMPA; format: ADME; details: read-out: permeability
Procedure, shortened: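 PAMPA at pH 7.4. A 10 mM DMSO stock is diluted into system solution buffer; its UV spectrum serves as reference. Membrane painted with GIT lipid, acceptor chamber holds acceptor solution buffer. Sandwich stirred for 30 min, aqueous boundary layer set to 40. Donor and acceptor UV spectra read at 250–500 nm. Permeability coefficient from the AUCs of reference, donor and acceptor. Single experiment in triplicate.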

[3] = Dissociation constant, pKa of the compound; format: physicochemical
Plasmodium falciparum [4] = test: Antimalarial activity against chloroquine-sensitive Plasmodium falciparum 3D7 infected in human erythrocytes assessed as reduction in parasitemia after 72 hrs by spectrophotometry; format: functional, organism-based; details: 3D7, 72 h
Plasmodium falciparum [5] = test: Antimalarial activity against chloroquine-resistant Plasmodium falciparum K1 infected in human erythrocytes assessed as reduction in parasitemia after 72 hrs by spectrophotometry; format: functional, organism-based; details: K1, 72 h
Plasmodium falciparum [6] = test: Ratio of EC50 for chloroquine-resistant Plasmodium falciparum K1 infected in human erythrocytes to EC50 for chloroquine-sensitive Plasmodium falciparum 3D7 infected in human erythrocytes; format: functional
HepG2 = test: Cytotoxicity against human HepG2 cells assessed as intracellular ATP level after 72 hrs by Celltiter-Glo luminescent assay; format: cell-based; details: HepG2, 72 h
[7] = Ratio of EC50 for human HepG2 cells to EC50 for Plasmodium falciparum 3D7 infected in human erythrocytes
[8] = Ratio of EC50 for human HepG2 cells to EC50 for Plasmodium falciparum K1 infected in human erythrocytes

Row | SMILES | solubility at 18 h [1] [µM] | Papp at 0.5 h [2] [×10⁻⁶ cm/s] | pKa [3] | EC50 (Plasmodium falciparum [4]) [nM] | EC50 (Plasmodium falciparum [5]) [nM] | Ratio EC50 (Plasmodium falciparum [6]) | EC50 (HepG2) [nM] | Ratio EC50 [7] | Ratio EC50 [8]
1 | Fc1ccc(Cc2ccc3c(NCCCNCc4ccc5c(c4)OCO5)ccnc3c2)c(Cl)c1 | 4.2 (≈ 2.01 µg/mL) | 23 | 9.47 | 27 | 953 | 35.9 | 16000 | 603.8 | 16.8
2 | COc1ccc(-c2ccc3c(NCCCNCc4ccc5c(c4)OCO5)ccnc3c2)cc1 | 32 (≈ 14.1 µg/mL) | 237 | 9.47 | 29 | 26 | 0.9 | 5630 | 192.9 | 218.3
3 | COc1cccc(CNCCCNc2ccnc3cc(CC4CCCCC4)ccc23)c1O | 4.2 (≈ 1.82 µg/mL) | 23 | 9.47 | 50 | 2610 | 52.7 | 970 | 19.6 | 0.4
4 | c1ccc(Oc2ccc3c(NCCCNCc4ccc5c(c4)OCO5)ccnc3c2)cc1 | 14.5 (≈ 6.2 µg/mL) | 317 | 9.28 | 18 | 78 | 4.3 | 2700 | 149 | 34
5 | COc1ccc(F)cc1CNCCCNc1ccnc2cc(Oc3ccc(Cl)cc3)ccc12 | 14.5 (≈ 6.76 µg/mL) | 317 | 9.28 | 31 | 109 | 3.5 | 4500 | 143 | 41
6 | COc1ccc(F)cc1CNCCCNc1ccnc2cc(Cc3ccc(C#N)cc3)ccc12 | 4.2 (≈ 1.91 µg/mL) | 23 | 9.47 | 28 | 770 | 27.5 | 6050 | 216.2 | 7.9
7 | COc1ccc(-c2ccc3c(NCCCNCc4ccco4)ccnc3c2)cc1 | 32 (≈ 12.4 µg/mL) | 237 | 9.47 | 11 | 23 | 2.2 | 6000 | 565.7 | 261.9
8 | COc1ccc(F)cc1CNCCCNc1ccnc2cc(Oc3ccccc3)ccc12 | 14.5 (≈ 6.26 µg/mL) | 317 | 9.28 | 162 | 138 | 0.9 | 1500 | 9 | 11
9 | c1ccc2c(-c3ccc4c(NCCCNCc5ccc6c(c5)OCO6)ccnc4c3)cccc2c1 | 32 (≈ 14.8 µg/mL) | 237 | 9.47 | 598 | 538 | 0.9 | 6570 | 11 | 12.2
10 | c1coc(CNCCCNc2ccnc3cc(CC4CCCCC4)ccc23)c1 | 4.2 (≈ 1.59 µg/mL) | 23 | 9.47 | 55 | 621 | 11.2 | 1700 | 30.7 | 2.7
11 | CC(C)(C)c1ccc(-c2ccc3c(NCCCNCc4ccco4)ccnc3c2)cc1 | 32 (≈ 13.2 µg/mL) | 237 | 9.47 | 704 | 325 | 0.5 | 3150 | 4.5 | 9.7
12 | COc1ccc(Oc2ccc3c(NCCCNCc4ccc5c(c4)OCO5)ccnc3c2)cc1 | 14.5 (≈ 6.63 µg/mL) | 317 | 9.28 | 46 | 1420 | 30.9 | 7900 | 172 | 6
13 | COc1cccc(CNCCCNc2ccnc3cc(-c4ccc(C(F)(F)F)cc4)ccc23)c1O | 32 (≈ 15.4 µg/mL) | 237 | 9.47 | 13 | 24 | 1.8 | 2210 | 166.2 | 91
14 | COc1cccc(CNCCCNc2ccnc3cc(Cc4ccc(F)cc4Cl)ccc23)c1O | 4.2 (≈ 2.02 µg/mL) | 23 | 9.47 | 13 | 5140 | 404.4 | 2350 | 185.4 | 0.5
15 | CC(C)(C)c1ccc(Oc2ccc3c(NCCCNCc4ccco4)ccnc3c2)cc1 | 14.5 (≈ 6.23 µg/mL) | 317 | 9.28 | 1110 | 4810 | 4.3 | 3100 | 3 | 1
16 | COc1ccccc1Oc1ccc2c(NCCCNCc3ccc4c(c3)OCO4)ccnc2c1 | 14.5 (≈ 6.63 µg/mL) | 317 | 9.28 | 14 | 517 | 37.7 | 5900 | 427 | 11
17 | COc1ccc(-c2ccc3c(NCCCNCc4cc(F)ccc4OC)ccnc3c2)cc1 | 32 (≈ 14.3 µg/mL) | 237 | 9.47 | 96 | 29 | 0.3 | 5960 | 62.1 | 205.5
18 | N#Cc1ccc(Cc2ccc3c(NCCCNCc4ccc5c(c4)OCO5)ccnc3c2)cc1 | 4.2 (≈ 1.89 µg/mL) | 23 | 9.47 | 23 | 3070 | 136.4 | 6080 | 270.2 | 2
19 | COc1ccc(F)cc1CNCCCNc1ccnc2cc(Cc3cc(C)cc(C)c3)ccc12 | 4.2 (≈ 1.92 µg/mL) | 23 | 9.47 | 34 | 794 | 23.1 | 940 | 27.4 | 1.2
20 | CC(C)CCc1ccc2c(NCCCNCc3ccc4c(c3)OCO4)ccnc2c1 | 4.2 (≈ 1.7 µg/mL) | 23 | 9.47 | 27 | 206 | 7.6 | 2800 | 103.1 | 13.5
21 | COc1ccccc1Oc1ccc2c(NCCCNCc3cccc(OC)c3O)ccnc2c1 | 14.5 (≈ 6.66 µg/mL) | 317 | 9.28 | 9 | 5700 | 626.4 | 11200 | 1227 | 2
